Measurements from ChEMBL document CHEMBL1151307, “Effects of tannins from Geum japonicum on the catalytic activity of thrombin and factor Xa of blood coagulation cascade” (J Nat Prod, 1998).
The source made the active and inactive calls.

What was measured:
[1] = target: Prothrombin (Bos taurus) (UniProt P00735); experiment: Inhibition of bovine thrombin upto 100 uM
How it was run: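 Bovine plasma thrombin (0.19 NIH units/mL) in Tris/0.1 M NaCl, pH 7.5, was preincubated 2 min at 37 °C with compound in 0.1% DMSO, which also served as vehicle control. Reaction was started with S-2238 (0.66 mM, as added) and read as the rise in A405 over 5 min. Results are percent inhibition of thrombin activity.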

[2] = target: T1, Prothrombin (Bos taurus, UniProt P00735); experiment: Inhibition of bovine thrombin-catalyzed hydrolysis of S-2238
How it was run: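 Bovine plasma thrombin (0.19 NIH units/mL solution) in 0.05 M Tris with 0.1 M NaCl (pH 7.5) was preincubated with compound for 2 min at 37 °C. S-2238 was added as a 0.66 mM solution to start the reaction. p-Nitroaniline release was followed at 405 nm over 5 min and expressed as % inhibition. IC50 is the concentration that inhibits 50% of initial activity. Mean of three experiments.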

[3] = target: T2, Coagulation factor X (Homo sapiens, UniProt P00742); experiment: Inhibition of human factor 10a-catalyzed hydrolysis of S-2222
How it was run: (§1)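 Compound and 0.20 mM S-2222 were mixed in 0.05 M Tris/0.1 M NaCl, pH 8.3. Reaction was started with factor Xa (50 ng/mL) and 4-nitroanilide release was read at 405 nm over 5 min at 37 °C. IC50 is the concentration giving 50% inhibition of initial activity, mean ± SD of three experiments. Ki was determined with S-2222 at 0.04-0.20 mM.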

[4] = test system: Plasma; experiment: Anticoagulant activity in rabbit plasma assessed as activated partial thromboplastin time at 0.1 mM after 2 mins; type: functional, Oryctolagus cuniculus; conditions: in the assay text read “1 mM” for “0.1 mM”
How it was run: (§2)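 Rabbit plasma with test compound in 0.05 M Tris buffer was incubated with APTT reagent for 2 min at 37 °C. Clotting was started with 25 mM CaCl2 and timed on a fibrometer. Clotting time is in seconds, mean ± SD (n = 3-5), compared with control by Student's t-test. Clotting beyond 300 s was scored as no clotting.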

[5] = test system: Plasma; experiment: Anticoagulant activity in rabbit plasma assessed as thrombin time at 0.1 mM after 2 mins; type: functional, Oryctolagus cuniculus; conditions: in the assay text read “1 mM” for “0.1 mM”
How it was run: (§3)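 Rabbit plasma, 0.05 M Tris buffer and compound in Tris were preincubated for 2 min at 37 °C. Clotting was started with bovine thrombin (3-4 NIH units/mL) and timed on a fibrometer. Clotting time is in seconds, mean ± SD (n = 3-5), with Student's t-test against control. Clotting beyond 300 s was scored as no clotting.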

[6] = test system: Plasma; experiment: Anticoagulant activity in rabbit plasma assessed as thrombin time at 0.5 mM after 2 mins; type: functional, Oryctolagus cuniculus; how it was run: as §3
[7] = test system: Plasma; experiment: Anticoagulant activity in rabbit plasma assessed as prothrombin time at 0.1 mM after 2 mins; type: functional, Oryctolagus cuniculus; conditions: in the assay text read “1 mM” for “0.1 mM”
How it was run: (§4)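 Rabbit plasma was preincubated 2 min at 37 °C with compound dissolved in 0.05 M Tris buffer plus Tris/0.1 M NaCl, pH 7.5. Clotting was triggered with thromboplastin-calcium reagent and read on a fibrometer. Clotting time is in seconds, mean ± SD (n = 3-5), with Student's t-test against control. A cut-off of >300 s was scored as no clotting.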

[8] = target: T1, Prothrombin; experiment: Inhibition of bovine thrombin-catalyzed hydrolysis of fibrinogen
How it was run: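 Compound at various concentrations was preincubated with thrombin (0.05 NIH units/mL solution) for 3 min at 37 °C. The reaction was started with fibrinogen (2 mg/mL solution). Clot turbidity was read at 405 nm for 5 min and velocities were taken as mOD/min. IC50 is the concentration that inhibits 50% of initial activity. Mean of three experiments.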

[9] = target: T2, Coagulation factor X; experiment: Inhibition of human factor 10a; how it was run: as §1
[10] = test system: Plasma; experiment: Anticoagulant activity in rabbit plasma assessed as activated partial thromboplastin time at 0.5 mM after 2 mins; type: functional, Oryctolagus cuniculus; how it was run: as §2
[11] = test system: Plasma; experiment: Anticoagulant activity in rabbit plasma assessed as prothrombin time at 0.5 mM after 2 mins; type: functional, Oryctolagus cuniculus; how it was run: as §4
[12] = target: T1, Prothrombin; experiment: Inhibition of bovine thrombin by Lineweaver-Burke plot analysis
How it was run: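 Bovine plasma thrombin (0.19 NIH units/mL) was run in 0.05 M Tris/0.1 M NaCl, pH 7.5, at 37 °C. It was preincubated with compound for under 2 min, and the reaction was started with S-2238 at 0.6-1.7 mM. Initial rates were taken as p-nitroaniline release at 405 nm. Inhibition type and Ki came from linear-regression Lineweaver-Burk plots.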

[13] = test system: Plasma; experiment: Anticoagulant activity in rabbit plasma assessed as activated partial thromboplastin time at 0.25 mM after 2 mins; type: functional, Oryctolagus cuniculus
How it was run: (§5)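 APTT: rabbit plasma with compound (dissolved in 0.05 M Tris buffer) and APTT reagent preincubated 2 min, then clotting started with 25 mM CaCl2. Clotting time was read on a fibrometer at 37 °C. Values are the mean of three separate determinations (mean ± SD, n = 3-5), with clotting >300 s recorded as no clotting.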

[14] = Toxicity in po dosed mouse; type: organism-based; conditions: in vivo
[15] = test system: Plasma; experiment: Anticoagulant activity in rabbit plasma assessed as activated partial thromboplastin time at 0.75 mM after 2 mins; type: functional, Oryctolagus cuniculus; how it was run: as §2
[16] = test system: Plasma; experiment: Anticoagulant activity in rabbit plasma assessed as thrombin time at 0.25 mM after 2 mins; type: functional, Oryctolagus cuniculus
How it was run: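 TT: rabbit plasma, 0.05 M Tris and compound in Tris preincubated 2 min, then bovine thrombin (3-4 NIH units/mL) added. Clotting was timed on a fibrometer at 37 °C. Values are the mean of three determinations (mean ± SD, n = 3-5), with >300 s taken as no clotting.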

[17] = test system: Plasma; experiment: Anticoagulant activity in rabbit plasma assessed as prothrombin time at 0.25 mM after 2 mins; type: functional, Oryctolagus cuniculus
How it was run: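 PT: 0.05 M Tris/0.1 M NaCl (pH 7.5), compound in Tris and rabbit plasma incubated 2 min at 37 °C. Clotting started with thromboplastin-calcium reagent and timed on a fibrometer. Values are the mean of three determinations (mean ± SD, n = 3-5). Clotting >300 s was taken as no clotting.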

[18] = test system: Plasma; experiment: Anticoagulant activity in rabbit plasma assessed as thrombin time at 0.75 mM after 2 mins; type: functional, Oryctolagus cuniculus; how it was run: as §3
[19] = test system: Plasma; experiment: Anticoagulant activity in rabbit plasma assessed as prothrombin time at 0.75 mM after 2 mins; type: functional, Oryctolagus cuniculus; how it was run: as §4
[20] = Toxicity in po dosed rat; type: organism-based; conditions: in vivo
[21] = test system: Plasma; experiment: Anticoagulant activity in rabbit plasma assessed as activated partial thromboplastin time at 0.47 mM after 2 mins; type: functional, Oryctolagus cuniculus; how it was run: as §5
[22] = test system: Plasma; experiment: Anticoagulant activity in rabbit plasma assessed as prothrombin time at 0.45 mM after 2 mins; type: functional, Oryctolagus cuniculus
How it was run: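 Rabbit plasma incubated 2 min at 37 °C with compound in 0.05 M Tris buffer plus 0.05 M Tris/0.1 M NaCl (pH 7.5); clotting started with thromboplastin-calcium reagent and timed on a fibrometer at 37 °C; clotting time in seconds, cut-off >300 s; average of three separate determinations (mean ± SD, n = 3-5).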

T2 sequence (P00742 41-179 limits assumed): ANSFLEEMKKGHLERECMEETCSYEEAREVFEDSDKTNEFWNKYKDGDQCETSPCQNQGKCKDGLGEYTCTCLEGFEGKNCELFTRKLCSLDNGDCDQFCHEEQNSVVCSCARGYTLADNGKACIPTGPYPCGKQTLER
T2 sequence (P00742 235-488 limits assumed): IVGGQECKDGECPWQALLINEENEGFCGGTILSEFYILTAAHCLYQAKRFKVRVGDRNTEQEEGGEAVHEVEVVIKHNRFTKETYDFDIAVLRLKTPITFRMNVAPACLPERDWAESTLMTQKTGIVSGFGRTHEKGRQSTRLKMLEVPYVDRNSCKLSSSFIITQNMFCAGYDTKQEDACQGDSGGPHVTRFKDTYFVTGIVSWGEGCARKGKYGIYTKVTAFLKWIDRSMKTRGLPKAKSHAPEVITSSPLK

For `O=C(OC[C@H]1O[C@@H](OC(=O)c2ccccc2)[C@H](OC(=O)c2ccccc2)[C@@H](OC(=O)c2ccccc2)[C@@H]1OC(=O)c1ccccc1)c1ccccc1`, the Activity [1] was “inactive”.
In the case of `O=C1OC[C@@H](O)[C@H]([C@@H]2OC(=O)c3cc(O)c(O)c(O)c3-c3c(O)c(O)c(O)c4c3C(=O)O[C@H]2[C@@H]4O)OC(=O)c2cc(O)c(O)c(O)c2-c2c1cc(O)c(O)c2O` [CASUARIIN], the IC50 [2] is reported as 280 nM, the IC50 [3] is reported as 720 nM and the APTT [4] is reported as greater than 300 s. The TT [5] was greater than 300 s, the TT [6] was 12.3 s and the PT [7] was greater than 300 s. It also gave an IC50 [8] of 59 nM, a Ki [9] of 450 nM and an APTT [10] of 72.3 s. The PT [11] was 13.6 s and the Ki [12] was 980 nM.
`O=C1OC[C@H]2OC(O)[C@@H]3OC(=O)c4cc(O)c(O)c(O)c4-c4c(cc(O)c(O)c4O)C(=O)O[C@H]3[C@@H]2OC(=O)c2cc(O)c(O)c(O)c2-c2c1cc(O)c(O)c2O` (stereo not given in full) [PEDUNCULAGIN] showed an APTT [13] of 35.3 s, an IC50 [2] of 180 nM and an IC50 [3] of 560 nM. It also gave an APTT [4] greater than 300 s, a TT [5] greater than 300 s and an LD50 [14] greater than 100 mg/kg. It also gave an APTT [15] of 60.2 s, a TT [16] of 12.6 s and a TT [6] of 22.7 s. The PT [7] was greater than 300 s, the PT [17] was 10.2 s and the IC50 [8] was 150 nM. The Ki [9] was 990 nM, the TT [18] was 33.5 s and the APTT [10] was 43.7 s. For the same compound, the PT [19] was 15.2 s, the LD50 [20] was greater than 100 mg/kg and the PT [11] was 13.5 s. For the same compound, the Ki [12] was 42 nM.
`O=C(OC[C@H]1O[C@@H](OC(=O)c2cc(O)c(O)c(O)c2)[C@H](OC(=O)c2cc(O)c(O)c(O)c2)[C@@H](OC(=O)c2cc(O)c(O)c(O)c2)[C@@H]1OC(=O)c1cc(O)c(O)c(O)c1)c1cc(O)c(O)c(O)c1` [PENTAGALLOYL GLUCOSE] showed an APTT [13] of 50.6 s, an APTT [21] greater than 300 s and an IC50 [2] of 110 nM. It also gave an IC50 [3] of 170 nM, a PT [22] greater than 300 s and a TT [16] greater than 300 s. The TT [6] was greater than 300 s, the PT [17] was 13.9 s and the IC50 [8] was 50 nM. The Ki [9] was 570 nM, the APTT [10] was greater than 300 s and the PT [11] was greater than 300 s. It also gave a Ki [12] of 3900 nM.
Work on `O=C(OC1O[C@@H]2COC(=O)c3cc(O)c(O)c(O)c3-c3c(cc(O)c(O)c3O)C(=O)O[C@H]2[C@H](OC(=O)c2cc(O)c(O)c(O)c2)[C@H]1OC(=O)c1cc(O)c(O)c(O)c1)c1cc(O)c(O)c(O)c1` (stereo not given in full) [TELLIMAGRANDIN II] yielded an IC50 [2] of 70 nM, an IC50 [3] of 210 nM and an APTT [4] greater than 300 s. It also gave a TT [5] greater than 300 s, a TT [6] of 18.7 s and a PT [7] greater than 300 s. It also gave an IC50 [8] of 14 nM, a Ki [9] of 440 nM and an APTT [10] of 45.7 s. For the same compound, the PT [11] was 11.9 s and the Ki [12] was 420 nM.
